# T cell HTS: T cell immune modulation candidate; 2C CD8+ T cell-vesicle binding, flow cytometry; stronger effect = lower value; response (vesicle binding), % at 7 µM; 0.068% of 330,000 active;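 active means response, share of CD8 T cells binding vesicles, and their 90th percentile fluorescence all below set limits, cut at about 80% in these data, passing the limit was not always enough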;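 further: values below 100% mean blocked vesicle binding to the CD8+ T cells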
#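 Test system: purified 2C TCR transgenic mouse naive CD8+ T cells. Probe or stimulus: QL9-peptide-loaded Drosophila micro-vesicles bearing Ld, ICAM-1 and B7-1. Incubation: binding step 1.5 h, 37 °C, antibody labelling 20 min, ice. Measured by: flow cytometry of vesicle-bound cells.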
# Vif inh: inhibitors of HIV Vif | HEK293T cells, Vif self-association by quenched fluorescence, imaging, 24 h | inhibition, % at 7.49 µM | 0.35% of 340,000 active; in the data active means inhibition above about 50%, passing the limit was not always enough
# Myeloid diff 2: promotes myeloid progenitor differentiation. calls only at 10 µM. ER-HoxA9 myeloid progenitors, lysozyme-GFP differentiation, flow cytometry. 1% of 360,000 active;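 active means normalized GFP-positive differentiation at or above the plate's own cutoff, the solvent-only control mean plus 3 SD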;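 further: cells exposed to compound for four days before flow analysis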
# Pemphigus Ab inh: inhibitors of pemphigus antibody binding to human desmoglein-3; P32926; DSG3-coupled beads, scFv-anti-DSG3-GFP binding, flow cytometry; stronger effect = lower value; binding (percent of control), % at 10 µM; 0.48% of 310,000 active;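 active means binding more than 3 SD below its plate's average and above zero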;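 further: hits lower antibody fragment binding to DSG3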
# Target sequence (P32926 whole entry, looked up, the tested form may be a part): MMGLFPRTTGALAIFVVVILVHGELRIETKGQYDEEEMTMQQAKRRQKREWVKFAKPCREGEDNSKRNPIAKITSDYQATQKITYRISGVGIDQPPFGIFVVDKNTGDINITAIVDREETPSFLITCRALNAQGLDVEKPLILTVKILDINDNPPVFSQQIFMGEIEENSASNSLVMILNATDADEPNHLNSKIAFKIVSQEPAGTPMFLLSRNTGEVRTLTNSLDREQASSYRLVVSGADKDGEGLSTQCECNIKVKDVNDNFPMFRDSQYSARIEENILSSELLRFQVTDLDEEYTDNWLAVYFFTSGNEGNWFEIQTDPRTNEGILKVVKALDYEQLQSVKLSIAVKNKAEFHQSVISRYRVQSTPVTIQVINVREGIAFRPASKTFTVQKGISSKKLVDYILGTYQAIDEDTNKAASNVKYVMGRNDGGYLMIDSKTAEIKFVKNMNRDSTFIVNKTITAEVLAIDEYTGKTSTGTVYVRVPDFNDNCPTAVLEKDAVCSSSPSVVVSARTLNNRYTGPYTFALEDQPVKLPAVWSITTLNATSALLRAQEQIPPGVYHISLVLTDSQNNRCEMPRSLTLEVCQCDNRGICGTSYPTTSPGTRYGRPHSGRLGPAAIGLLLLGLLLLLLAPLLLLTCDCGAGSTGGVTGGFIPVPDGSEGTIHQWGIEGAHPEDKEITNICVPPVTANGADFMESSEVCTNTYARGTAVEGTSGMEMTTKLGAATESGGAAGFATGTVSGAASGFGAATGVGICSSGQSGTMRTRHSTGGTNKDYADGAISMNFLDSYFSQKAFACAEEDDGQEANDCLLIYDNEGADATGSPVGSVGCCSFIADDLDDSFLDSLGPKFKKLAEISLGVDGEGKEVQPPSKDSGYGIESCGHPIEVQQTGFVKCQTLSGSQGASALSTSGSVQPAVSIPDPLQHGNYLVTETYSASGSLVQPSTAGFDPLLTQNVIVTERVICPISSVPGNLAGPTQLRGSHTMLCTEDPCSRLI
# Starred values were filed as active, the others as inactive; i = inactive; ? = inconclusive; · = no result given; + = active, no number. Sampled rows, rich in hits. Any-hit rate of the full collection: about 1.7%.
SMILES,T cell HTS,Vif inh,Myeloid diff 2,Pemphigus Ab inh
O=C(CNC(=O)c1ccc([N+](=O)[O-])cc1)N/N=C\c1ccc(OC(=O)c2ccccc2)cc1,236.0,50.2*,i,79.5
CN(c1cccc(NC(=O)c2ccc(Cl)c(S(=O)(=O)N3CCOCC3)c2)c1)S(C)(=O)=O,456.3,-1.4,+,113.7
COC(=O)[C@@]1(Sc2ccc(C)cc2)CC(=O)N(C(=O)/C=C/c2ccccc2)[C@@H]1c1ccccc1,·,·,i,·
Clc1ccccc1-c1nnc(-c2ccc3c(c2)OCO3)o1,184.9,8.7,i,78.7*
Cc1c(Cl)cccc1NC(=O)CC(Cc1ccccc1)C(=O)O (stereo unspecified),·,6.5,i,101.6
COc1ccc([C@H]2/C=C\CN(S(=O)(=O)/C=C/c3ccccc3)[C@@H](C)C(=O)N2Cc2ccc(F)cc2)cc1,518.3,-3.7,+,105.4
Cc1cc(C)n2c(NC3CCCCC3)c(-c3ccccn3)nc2n1,·,·,i,·
Cc1cc(C)n(-c2ccn(Cc3ccc(Cl)cc3Cl)c(=O)n2)n1,174.6,-23.6,+,112.3
CC1CCN(c2ccc(NC(=O)c3cccnc3)cc2)CC1,174.1,3.6,+,118.5
CCC(CO)[n+]1c(C)cc(/C=C2\Sc3ccccc3N2Cc2ccccc2)cc1C (stereo unspecified),i,·,+,223.7
COC1=C(NCc2ccc3c(c2)OCO3)C(=O)C(OC)=C(NCc2ccc3c(c2)OCO3)C1=O,·,10.4,i,-14.7*
Cc1ccc(/C=C2/CNC/C(=C/c3ccc(C)cc3)C2=O)cc1,·,120.3*,?,88.0
Cn1c(=O)oc2cc(S(=O)(=O)N3CCCC(C(=O)NCc4ccc5c(c4)OCO5)C3)ccc21 (stereo unspecified),356.4,-7.4,i,93.2
O=[N+]([O-])c1ccc(C[n+]2ccc(Cc3ccccc3)cc2)cc1,201.4,-2.1,i,101.2
CCOc1ccc(NC(=O)c2c(NC(=O)CNCCN3CCOCC3)sc3c2CCC3)cc1,993.3,-5.9,i,106.0
CCN(CC)C(=O)C1=C(C)N(CCCN2CCCC2=O)C(=O)C(CC(=O)NC(c2ccccc2)c2ccccc2)C1 (stereo unspecified),·,-17.8,i,105.4
O=C(C[C@@H]1C/C=C\CCC(=O)OC[C@H](Cc2ccccc2)NC1=O)N[C@@H](CO)Cc1ccccc1,249.0,·,i,104.3
O=c1cc(C(F)(F)F)nc(SC/C=C/c2ccccc2)[nH]1,462.4,-5.8,i,99.3
CCCN1C(=O)c2ccccc2NC1c1ccc(O)c(OCC)c1 (stereo unspecified),202.1,-10.4,i,88.6
CCc1ccc(-c2cc(C)no2)cc1S(=O)(=O)N1CCN(c2ccc(OC)cc2)CC1,639.1,-5.3,i,·
CSc1ccccc1OCc1cc(C(=O)NCCC2=CCCCC2)no1,264.5,-3.2,i,25.0*
O=C(NCCN1CCC(n2c(=O)[nH]c3ccccc32)CC1)c1cccc(Cl)c1,·,·,i,·
Cn1nc(CC(=O)Nc2ccc(N3CCN(C(=O)OC(C)(C)C)CC3)cc2)c2ccccc2c1=O,164.4,·,i,85.7*
CCN(CC)c1ccc(/C=N/N=C(N)N)c(O)c1,214.6,64.6*,·,95.3
CCCCCSc1nc2c(c(=O)[nH]c(=O)n2C)n1C,319.7,4.6,+,106.3
SMILES,T cell HTS,Vif inh,Myeloid diff 2,Pemphigus Ab inh
CC(=O)Nc1cncc(-c2cccc(S(C)(=O)=O)c2)n1,·,-1.0,i,·
COc1cccc(CN(CC(=O)NC2CCCC2)C(=O)CCC(=O)Nc2cc(C)on2)c1,452.8,0.7,i,107.6
Cc1ccc(OCC(=O)Nc2nnc(S(=O)(=O)N3CCC(C)CC3)s2)cc1,395.4,3.6,?,74.4*
Nc1ccn(C2CSC(CO)O2)c(=O)n1 (stereo unspecified),·,·,i,·
Cc1ccccc1CSc1ccc2nnc(-c3ccccn3)n2n1,822.6,i,+,95.8
OC1COC(c2ccccc2)OC1C1OC(c2ccccc2)OCC1O (stereo unspecified),·,15.3,i,99.6
CCc1nc2ccc(C(=O)NCCC(C)C)cn2c1N(CC)CCOC,·,9.6,i,·
NC(=O)c1ccsc1NC(=O)CSc1n[nH]c(N)n1,418.3,21.3,i,·
O=C(CSc1ncccn1)NC(=O)Nc1ccc2c(c1)OCCO2,565.6,60.2*,i,100.5
CN(/N=C\c1ccc(O)c(O)c1)c1nc(-c2ccccc2)cc(-c2ccccc2)n1,240.4,21.0,i,54.1*
CC(C)Cc1nnc(NC(=O)CCC(=O)NC2CCCc3ccccc32)s1 (stereo unspecified),143.7,-0.9,i,108.6
O=C(N/N=C/c1ccco1)c1ccccc1OCc1ccc(Br)cc1,156.9,2.9,+,85.0
Cc1ccccc1C(=O)Nc1ccc(N2CCOCC2)nc1,472.2,52.8*,i,106.9
CCN1C(=NCCOC)N[C@@H](c2ccccc2)[C@H](C(=O)OC)[C@H]1C,321.4,0.5,i,102.5
C=C(CN(C)C)C(=O)c1ccc(OC2OC(COC(C)=O)C(OC(C)=O)C(OC(C)=O)C2OC(C)=O)cc1 (stereo unspecified),·,4.6,·,88.3
Cc1nc2nc(C(F)(F)F)[nH]c2nc1C,·,10.3,i,103.9
CCCCn1nnnc1C(C1CC1)N1CCN(C/C=C/c2ccccc2)CC1 (stereo unspecified),·,-4.3,i,·
COc1cc(C(=O)NNC(=O)CCOc2ccccc2)cc(OC)c1OC,467.9,10.4,+,104.3
O=S(=O)(c1ccc(Cl)cc1)c1snnc1-c1ccccc1,323.6,93.7*,·,97.1
Cc1ccc(CNC(=O)Cn2cnc(C(=O)Nc3ccc(C)c(C)c3)n2)o1,·,·,i,101.8
COC(=O)[C@]1(C)N[C@H](CN(C)C(=O)Nc2ccc(F)cc2)[C@@H]2C(=O)N(C)C(=O)[C@@H]21,374.1,16.1,i,97.9
CC(=NN1CC(=O)NC1=O)c1ccc([N+](=O)[O-])o1,·,-4.5,i,98.9
Cc1ccc(S(=O)(=O)N2C[C@H]3[C@H]4C(=O)N(C)C(=O)[C@H]4CC(=O)[C@H]3[C@@H]2c2ccccc2Cl)cc1,·,·,i,·
CC[C@]12c3[nH]c4cc(CCC(=O)N(C)C)ccc4c3CCN1C(=O)[C@@H](CC(=O)NCCc1ccccn1)C[C@@H]2C(=O)N1CCN(C(=O)c2ccco2)CC1,·,·,+,103.1
C[C@@H]1CCCCO[C@@H](CN(C)C(=O)c2ccncc2)[C@@H](C)CN([C@H](C)CO)C(=O)c2cc(NC(=O)Cc3ccccc3)ccc2O1,·,-4.9,i,·
SMILES,T cell HTS,Vif inh,Myeloid diff 2,Pemphigus Ab inh
Cn1c(=O)c2c(nc(NCC3CCCC(CN)C3)n2Cc2ccc(Cl)cc2Cl)n(C)c1=O (stereo unspecified),946.6,51.2*,?,92.9
COc1ccc(-c2cc(C3CCN(C(=O)OC(C)(C)C)CC3)[nH]n2)cc1,155.6,-5.2,i,115.1
CCCC[C@@H]1CNC(=O)C(=O)N1CCCC,·,·,i,·
CCCCc1ccc(NC(=O)c2ccc(N(C)S(C)(=O)=O)cc2)cc1,311.4,-3.2,?,97.7
COc1ccc(C(=O)Nc2sc3c(c2C#N)CCN(C(C)=O)C3)cc1,445.3,-11.1,i,90.2
COc1cc2c(cc1OC)-c1nc3ccccc3c(=O)n1C(C)(C)C2,133.6,22.9,+,103.5
